Laboratory results taken from ChEMBL document CHEMBL3616437, “Thiazole compounds with activity against Cryptococcus gattii and Cryptococcus neoformans in vitro” (Eur J Med Chem, 2015).
Converted amounts (≈) assume the structure as drawn.

Tests used:
[1] = test system: Cryptococcus gattii species complex; experiment: Antifungal activity against Cryptococcus gattii L24/01 after 48 to 72 hrs by broth microdilution method; type: functional, Cryptococcus bacillisporus
Outline: (§1)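 CLSI M27-A3 broth microdilution in RPMI with L-glutamine, buffered to pH 7.0 with 0.165 M MOPS. Colonies grown twice on SDA, 48 h at 35°C. Inoculum set to 70% transmittance at 530 nm, then diluted to 1-5 x10^3 cells/mL. Test agents dissolved in DMSO, serially diluted, tested at 0.1 to 62.5 µM. Plates held at 35°C for 48-72 h. MIC is the lowest concentration giving an optically clear well, read visually against drug-free growth controls.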

[2] = test system: Cryptococcus gattii species complex; experiment: Antifungal activity against Cryptococcus gattii 23/10993 after 48 to 72 hrs by broth microdilution method; type: functional, Cryptococcus bacillisporus; outline: as §1
Cryptococcus neoformans [3] = experiment: Ratio of compound MIC for Cryptococcus neoformans LMM820 in presence of amphotericin B to compound MIC for Cryptococcus neoformans LMM820 in absence of amphotericin B by checkerboard microtiter test; type: functional
Outline: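 Checkerboard microdilution: eight two-fold dilutions of test compound (0.11 to 15.6 µM) crossed with amphotericin B (0.025 to 3.9 µM, in DMSO) or fluconazole (0.48 to 62.5 µM, in water). Inoculum per CLSI M27-A3 in RPMI-MOPS pH 7.0, 1-5 x10^3 cells/mL. Growth 48 to 72 h. Effective MIC is the combination concentration giving complete inhibition. FICs derived from MICs in combination versus alone.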

Cryptococcus neoformans [4] = experiment: Antifungal activity against Cryptococcus neoformans LMM820 after 48 to 72 hrs by broth microdilution method; type: functional
Outline: (§2)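 CLSI M27-A3 broth microdilution. Isolates subcultured twice on SDA, 48 h at 35°C. Saline suspension adjusted to 70% transmittance at 530 nm, then diluted to 1-5 x10^3 cells/mL in RPMI with L-glutamine, 0.165 M MOPS, pH 7.0. Compounds in DMSO, tested at […]. 35°C for 48-72 h. MIC read visually as the lowest concentration giving an optically clear well.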

Cryptococcus neoformans [5] = experiment: Antifungal activity against Cryptococcus neoformans 27JF after 48 to 72 hrs by broth microdilution method; type: functional; outline: as §2
[6] = test system: Cryptococcus gattii species complex; experiment: Antifungal activity against Cryptococcus gattii 196L/03 after 48 to 72 hrs by broth microdilution method; type: functional, Cryptococcus bacillisporus; outline: as §1
Cryptococcus neoformans [7] = experiment: Antifungal activity against Cryptococcus neoformans F10 after 48 to 72 hrs by broth microdilution method; type: functional; outline: as §2
Cryptococcus neoformans [8] = experiment: Antifungal activity against Cryptococcus neoformans ATCC 24067 after 48 to 72 hrs by broth microdilution method; type: functional; outline: as §2
[9] = test system: Cryptococcus gattii species complex; experiment: Antifungal activity against Cryptococcus gattii LMM818 after 48 to 72 hrs by broth microdilution method; type: functional, Cryptococcus bacillisporus; outline: as §1
[10] = test system: Cryptococcus gattii species complex; experiment: Antifungal activity against Cryptococcus gattii 547/OTTI-97-PI-10 after 48 to 72 hrs by broth microdilution method; type: functional, Cryptococcus bacillisporus; outline: as §1
Cryptococcus neoformans [11] = experiment: Antifungal activity against Cryptococcus neoformans ATCC 62066 after 48 to 72 hrs by broth microdilution method; type: functional
Cryptococcus neoformans [12] = experiment: Antifungal activity against Cryptococcus neoformans WP after 48 to 72 hrs by broth microdilution method; type: functional; outline: as §2
Vero = experiment: Cytotoxicity against African green monkey Vero cells assessed as cell viability measured after 48 hrs by MTT assay; type: cell-based; details: Chlorocebus sabaeus
Outline: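 VERO cells in D-MEM with 5% FBS, used up to 20 passages. Seeded 1 x 10^4 cells/well, pre-incubated 24 h at 37°C. Exposed 48 h at 37°C, 5% CO2, to eight nonserial dilutions from 100 to 0.0128 µM, with 0.5% DMSO control. MTT reduction read-out, corrected for background and blank. IC50 reported as median with 95% CI. Triplicate, two independent experiments.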

[13] = test system: Cryptococcus gattii species complex; experiment: Antifungal activity against Cryptococcus gattii L27/01 after 48 to 72 hrs by broth microdilution method; type: functional, Cryptococcus bacillisporus; outline: as §1
[14] = test system: Cryptococcus gattii species complex; experiment: Antifungal activity against Cryptococcus gattii L28/02 after 48 to 72 hrs by broth microdilution method; type: functional, Cryptococcus bacillisporus; outline: as §1
[15] = test system: Cryptococcus bacillisporus; experiment: Antifungal activity against Cryptococcus gattii ATCC 32608 after 48 to 72 hrs by broth microdilution method; type: functional; outline: as §1
[16] = test system: Cryptococcus gattii species complex; experiment: Antifungal activity against Cryptococcus gattii 1913ER after 48 to 72 hrs by broth microdilution method; type: functional, Cryptococcus bacillisporus; outline: as §1
Cryptococcus neoformans [17] = experiment: Antifungal activity against Cryptococcus neoformans ATCC 28957 after 48 to 72 hrs by broth microdilution method; type: functional; outline: as §2
[18] = Selectivity index, ratio of IC50 for African green monkey Vero cells to MIC for Cryptococcus neoformans ATCC 24067; type: toxicity, cell-based
Cryptococcus neoformans [19] = experiment: Antifungal activity against Cryptococcus neoformans 28JF after 48 to 72 hrs by broth microdilution method; type: functional; outline: as §2
[20] = test system: Cryptococcus gattii species complex; experiment: Antifungal activity against Cryptococcus gattii 135L/03 after 48 to 72 hrs by broth microdilution method; type: functional, Cryptococcus bacillisporus; outline: as §1
[21] = Cytotoxicity against C57BL/6 mouse peritoneal macrophages assessed as cell viability measured after 48 hrs by MTT assay; type: cell-based; details: C57BL/6, Peritoneal macrophage cell
Outline: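 Thioglycollate-elicited peritoneal macrophages from male C57BL/6 mice, 6–8 weeks old, in RPMI with 10% FBS. Seeded 1 x 10^5 cells/well, pre-incubated 24 h at 37°C. Exposed 48 h at 37°C, 5% CO2, to eight nonserial dilutions from 100 to 0.0128 µM, with 0.5% DMSO control. MTT read-out, % inhibition versus DMSO control. IC50 reported as median with 95% CI. Triplicate, two independent experiments.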

[22] = test system: Cryptococcus gattii species complex; experiment: Antifungal activity against Cryptococcus gattii ICB181 after 48 to 72 hrs by broth microdilution method; type: functional, Cryptococcus bacillisporus; outline: as §1
Cryptococcus neoformans [23] = experiment: Antifungal activity against Cryptococcus neoformans 96806 after 48 to 72 hrs by broth microdilution method; type: functional; outline: as §2
Cryptococcus neoformans [24] = experiment: Antifungal activity against Cryptococcus neoformans VM-MCMMPI after 48 to 72 hrs by broth microdilution method; type: functional; outline: as §2
Cryptococcus neoformans [25] = experiment: Antifungal activity against Cryptococcus neoformans CN31 after 48 to 72 hrs by broth microdilution method; type: functional; outline: as §2
[26] = Selectivity index, ratio of IC50 for C57BL/6 mouse peritoneal macrophages to MIC for Cryptococcus neoformans ATCC 24067
Outline: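 SI = IC50/MIC. Thioglycollate-elicited peritoneal macrophages from C57BL/6 mice are seeded at 1 x 10^5/well. They are exposed for 48 h at 37°C to eight concentrations from 100 to 0.0128 µM. Viability read by MTT versus 0.5% DMSO control, triplicate in two experiments.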

Cryptococcus neoformans [27] = experiment: Antifungal activity against Cryptococcus neoformans 5396 after 48 to 72 hrs by broth microdilution method; type: functional; outline: as §2

MIC [1]: 1.7 µM (≈ 0.438 µg/mL)
MIC [2]: 2.9 µM (≈ 0.746 µg/mL)
MIC (Cryptococcus neoformans [4]): 2.2 µM (≈ 0.566 µg/mL)
MIC (Cryptococcus neoformans [5]): 3.2 µM (≈ 0.824 µg/mL)
MIC [6]: 2.2 µM (≈ 0.566 µg/mL)
MIC (Cryptococcus neoformans [7]): 2.2 µM (≈ 0.566 µg/mL)
MIC (Cryptococcus neoformans [8]): 1.9 µM (≈ 0.489 µg/mL)
MIC [9]: 3.4 µM (≈ 0.875 µg/mL)
MIC [10]: 1.9 µM (≈ 0.489 µg/mL)
MIC (Cryptococcus neoformans [11]): 1.2 µM (≈ 0.309 µg/mL)
MIC (Cryptococcus neoformans [12]): 3.2 µM (≈ 0.824 µg/mL)
MIC [13]: 1.5 µM (≈ 0.386 µg/mL)
MIC [14]: 2.7 µM (≈ 0.695 µg/mL)
MIC [15]: 2.2 µM (≈ 0.566 µg/mL)
MIC [16]: 1 µM (≈ 0.257 µg/mL)
MIC (Cryptococcus neoformans [17]): 2.2 µM (≈ 0.566 µg/mL)
MIC (Cryptococcus neoformans [19]): 2.6 µM (≈ 0.669 µg/mL)
MIC [20]: 3.1 µM (≈ 0.798 µg/mL)
MIC [22]: 1 µM (≈ 0.257 µg/mL)
MIC (Cryptococcus neoformans [23]): 1.9 µM (≈ 0.489 µg/mL)
MIC (Cryptococcus neoformans [24]): 1.6 µM (≈ 0.412 µg/mL)
MIC (Cryptococcus neoformans [25]): 1.9 µM (≈ 0.489 µg/mL)
MIC (Cryptococcus neoformans [27]): 1.2 µM (≈ 0.309 µg/mL)
SMILES: c1ccc(-c2csc(NN=C3CCCC3)n2)cc1
MFC [1]: 7.8 µM (≈ 2.01 µg/mL)
MFC [2]: 3.9 µM (≈ 1 µg/mL)
fractional inhibitory concentration index (FICI) (Cryptococcus neoformans [3]): 2.66
MFC (Cryptococcus neoformans [4]): 3.9 µM (≈ 1 µg/mL)
MFC (Cryptococcus neoformans [5]): 7.8 µM (≈ 2.01 µg/mL)
MFC [6]: 7.8 µM (≈ 2.01 µg/mL)
MFC (Cryptococcus neoformans [7]): 7.8 µM (≈ 2.01 µg/mL)
MFC [9]: 3.9 µM (≈ 1 µg/mL)
MFC [10]: 7.8 µM (≈ 2.01 µg/mL)
MFC (Cryptococcus neoformans [11]): 3.9 µM (≈ 1 µg/mL)
MFC (Cryptococcus neoformans [12]): 3.9 µM (≈ 1 µg/mL)
IC50 (Vero): > 100 µM
MFC [13]: 1.9 µM (≈ 0.489 µg/mL)
MFC [14]: 3.9 µM (≈ 1 µg/mL)
MFC [15]: 3.9 µM (≈ 1 µg/mL)
MFC [16]: 7.8 µM (≈ 2.01 µg/mL)
MFC (Cryptococcus neoformans [17]): 7.8 µM (≈ 2.01 µg/mL)
selectivity ratio [18]: 29
MFC (Cryptococcus neoformans [19]): 1.9 µM (≈ 0.489 µg/mL)
MFC [20]: 3.9 µM (≈ 1 µg/mL)
IC50 [21]: > 100 µM
MFC [22]: 1.9 µM (≈ 0.489 µg/mL)
MFC (Cryptococcus neoformans [23]): 7.8 µM (≈ 2.01 µg/mL)
MFC (Cryptococcus neoformans [24]): 7.8 µM (≈ 2.01 µg/mL)
MFC (Cryptococcus neoformans [25]): 1.9 µM (≈ 0.489 µg/mL)
Ratio [26]: 29
MFC (Cryptococcus neoformans [27]): 0.9 µM (≈ 0.232 µg/mL)
